Data: publication PMC12799549 (Drug Metabolism and Disposition, 2025)
Where two headings read alike, the source gives them in different places. Marks after values point to notes of the source that are not given here.

Columns and labels:
ENT1KO cells = test: MTT cell viability, ENT1KO; assay type: cell-based, human; conditions: 48 h; for % resistant: ENT1KO, plateau of biphasic curve fit; for EC50: Homo sapiens
Summary of the method: (§1)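 Cells seeded at 1.1 × 10^5/well in complete medium; 1 h later, medium with a range of test compound concentrations added for 48 h at 37 °C, 5% CO2. Vehicle is DMSO-only medium (100%), and compound medium without cells is background (0%). MTT 1 mg/mL in Dulbecco's PBS for 90 min; formazan dissolved in DMSO, A570. Biphasic curves fitted to a 2-site model: plateau gives % resistant, with a LogEC50 per phase. n = 5.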

ENT2KO cells = test: MTT cell viability, ENT2KO; assay type: cell-based, human; conditions: 48 h; for % resistant: plateau of biphasic curve fit
Summary of the method: as §1

HEK293 cells = test: MTT cell viability, HEK293; assay type: cell-based, human; conditions: for % resistant: plateau of biphasic curve fit, mean ± SEM; for concentration required to impact the remaining (resistant) cells: biphasic viability profile
Summary of the method: as §1

E1E2KO cells = test: MTT cell viability, E1E2KO; assay type: cell-based, human; conditions: 48 h; for % resistant: E1E2KO, plateau of biphasic curve fit; for EC50: Homo sapiens
Summary of the method: as §1

ENT2 [1] = target: T1, ENT2 (Homo sapiens, UniProt Q14542); test: Inhibition of [3H]2-chloroadenosine uptake in ENT1KO cells; assay type: cell-based
T1 sequence (Q14542 1-456): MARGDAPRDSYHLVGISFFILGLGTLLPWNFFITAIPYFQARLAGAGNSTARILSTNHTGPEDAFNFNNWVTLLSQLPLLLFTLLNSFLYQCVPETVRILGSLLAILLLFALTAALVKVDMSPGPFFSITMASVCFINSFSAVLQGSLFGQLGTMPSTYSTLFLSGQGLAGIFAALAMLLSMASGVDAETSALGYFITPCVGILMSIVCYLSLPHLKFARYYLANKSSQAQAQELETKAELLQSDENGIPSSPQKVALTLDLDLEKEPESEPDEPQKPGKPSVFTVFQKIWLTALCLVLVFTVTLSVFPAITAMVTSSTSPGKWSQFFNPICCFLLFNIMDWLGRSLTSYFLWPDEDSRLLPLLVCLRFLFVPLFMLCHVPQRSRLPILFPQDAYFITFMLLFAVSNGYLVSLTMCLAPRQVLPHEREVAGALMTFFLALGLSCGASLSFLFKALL

ENT1 and ENT2 = assay type: cell-based, human; conditions: HEK293 cells; 10 μM substrate, 15 s uptake; printed as logIC50 (negative)
ENT1 [2] = target: T2, ENT1 (Homo sapiens, UniProt Q99808); test: Inhibition of [3H]2-chloroadenosine uptake in ENT2KO cells; assay type: cell-based; conditions: comparison of ENT2KO cells (ENT1) with ENT1KO cells (ENT2)
T2 sequence (Q99808 1-456): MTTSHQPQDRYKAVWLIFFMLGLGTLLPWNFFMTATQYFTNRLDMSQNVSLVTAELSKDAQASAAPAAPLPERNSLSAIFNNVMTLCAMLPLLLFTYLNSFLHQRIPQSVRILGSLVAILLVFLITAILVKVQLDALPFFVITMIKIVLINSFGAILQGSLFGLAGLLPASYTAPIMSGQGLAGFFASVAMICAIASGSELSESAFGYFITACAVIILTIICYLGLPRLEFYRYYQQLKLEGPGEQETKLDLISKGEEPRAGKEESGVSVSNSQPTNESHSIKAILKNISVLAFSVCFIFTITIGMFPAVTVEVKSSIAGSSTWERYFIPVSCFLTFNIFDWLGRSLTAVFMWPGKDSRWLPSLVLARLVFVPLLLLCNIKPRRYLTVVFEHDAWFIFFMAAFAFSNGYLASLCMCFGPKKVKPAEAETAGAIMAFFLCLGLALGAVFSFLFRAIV

ENT1 [3] = target: T2, ENT1; test: [3H]2-chloroadenosine transport kinetics, ENT1-mediated uptake; assay type: cell-based; conditions: for Vmax of ENT1-mediated uptake: 10 s uptake
Summary of the method: (§2)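 Trypsin/EDTA-detached cells were suspended in sodium-free N-methylglucamine buffer, pH 7.4, with 0.1% DMSO, 100 nM NBMPR or 5 mM adenosine, 15 min at room temperature. Uptake of varied [3H]2-chloroadenosine ran 10 s and was stopped by spinning through silicone:mineral oil; NaOH-digested pellets were scintillation-counted. Cell volume came from [3H]-water. ENT2 = NBMPR minus adenosine condition; ENT1 = mediated minus ENT2. Michaelis-Menten Km/Vmax; 5 experiments, duplicate.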

ENT2 [4] = target: T1, ENT2; test: [3H]2-chloroadenosine transport kinetics, ENT2-mediated uptake; assay type: cell-based
Summary of the method: as §2

[5] = read-out: LogEC50-1 (converted)
[6] = read-out: LogEC50-2 (converted)

| SMILES | % resistant (ENT1KO cells) | EC50 (ENT1KO cells; [5]) [µM] | % resistant (ENT2KO cells) | % resistant (HEK293 cells; 48 h, n = 5) | % resistant (E1E2KO cells) | EC50 (E1E2KO cells; [5]) [µM] | concentration required to impact the remaining (resistant) cells (HEK293 cells) [µM] | also measured |
| --- | --- | --- | --- | --- | --- | --- | --- | --- |
| O=c1[nH]cc(F)c(=O)[nH]1 [5-fluorouracil] | Monophasic | 8.51 | Monophasic | Monophasic | 48 ± 10% | 7.76 | – | EC50 (E1E2KO cells; [6]): 1070 µM |
| Sc1ncnc2nc[nH]c12 [6-mercaptopurine] | 66 ± 4 ^b % | 2.95 | 41 ± 3% | – | 70 ± 4 ^b % | 26.3 | > 300 | – |
| Nc1nc2nc[nH]c2c(=S)[nH]1 [6-thioguanine] | 10 ± 3% | 1.7 | 25 ± 5% | – | Monophasic | 77.6 | > 300 | – |
| Nc1nc(Cl)nc2c1ncn2[C@H]1C[C@H](O)[C@@H](CO)O1 [Cladribine, cladribine] | Monophasic | 3.98 | Monophasic | Monophasic | Monophasic | 16.6 | – | LogEC50-1 (ENT2KO cells; high affinity phase, given as logEC50 (negative)): −4.51 ± 0.07 ^b; LogEC50-1 (HEK293 cells; 48 h, high affinity phase, given as logEC50 (negative)): −5.11 ± 0.07 |
| Nc1nc(Cl)nc2c1ncn2[C@@H]1O[C@H](CO)[C@@H](O)[C@@H]1F [Clofarabine, clofarabine] | 6 ± 2 ^b % | 0.174 | 70 ± 3 ^b % | 21 ± 2% | Monophasic | 138 | > 300 | sensitivity of ENT2KO cells to the drug (ENT2KO cells): almost completely resistant; Ki (ENT2 [1]): 75 ± 49 µM; % resistant (HEK293 cells; 48 h, n = 5, listed as clofarabine): approximately 20% |
| Nc1ccn([C@@H]2O[C@H](CO)[C@@H](O)[C@@H]2O)c(=O)n1 [Cytarabine, cytarabine] | 37 ± 3 ^b % | 2.34 | Monophasic | 51 ± 2% | Monophasic | – | > 300 | EC50 (ENT1KO cells; [6]): 4570 µM; sensitivity of ENT2KO cells to the drug (ENT2KO cells): almost completely resistant; EC50 (E1E2KO cells; [6]): 11200 µM |
| OCCN(CCO)c1nc(N2CCCCC2)c2nc(N(CCO)CCO)nc(N3CCCCC3)c2n1 [DY, Dipyridamole] | – | – | – | – | – | – | – | IC50 (ENT2 [1]): 0.501 µM; logIC50, monophasic inhibition of [3H]2-chloroadenosine uptake (ENT1 and ENT2): −6.6 ±.01 M |
| COc1cc(C(=O)OCCCN2CCCN(CCCOC(=O)c3cc(OC)c(OC)c(OC)c3)CC2)cc(OC)c1OC [Dilazep, dilazep] | – | – | – | – | – | – | – | IC50 (ENT2 [1]): 6.31 µM |
| Nc1ccn([C@@H]2O[C@H](CO)[C@@H](O)C2(F)F)c(=O)n1 [Gemcitabine, gemcitabine] | 14 ± 2 ^b % | 0.0427 | 76 ± 3 ^b % | 33 ± 4% | Monophasic | – | > 300 | EC50 (ENT1KO cells; [6]): 468 µM; sensitivity of ENT2KO cells to the drug (ENT2KO cells): almost completely resistant; EC50 (E1E2KO cells; [6]): 1820 µM |
| Nc1nc2c(ncn2[C@@H]2O[C@H](CO)[C@@H](O)[C@H]2O)c(=O)[nH]1 [Guanosine, guanosine] | – | – | – | – | – | – | – | relative affinity for ENT1 versus ENT2 (ENT1 [2]): significantly higher affinity for ENT1 over ENT2 |
| O=[N+]([O-])c1ccc(CSc2ncnc3c2ncn3[C@@H]2O[C@H](CO)[C@@H](O)[C@H]2O)cc1 [NBMPR, nitrobenzylmercaptopurine riboside (nitrobenzylthioinosine)] | – | – | – | – | – | – | – | concentration required to obtain any inhibition of [3H]2-chloroadenosine uptake (ENT2 [1]; ENT1KO cells): > 1 µM; logIC50, inhibition of [3H]2-chloroadenosine uptake (ENT2 [1]; ENT1KO cells, 10 μM substrate, 15 s uptake, printed as logIC50 (negative)): ~−5.5 ± 0.1 M |
| Nc1ncnc2c1ncn2[C@@H]1O[C@H](CO)[C@@H](O)[C@@H]1O [Vidarabine] | – | – | – | – | – | – | – | Ki (ENT2 [1]): 60 ± 24 µM |
| [3H]c1nc2c(N)nc(Cl)nc2n1[C@@H]1O[C@H](CO)[C@@H](O)[C@H]1O [[^3H]2-chloroadenosine, [8-^3H]2-Chloroadenosine] | – | – | – | – | – | – | – | ENT1-mediated uptake (ENT1 [3]; E1E2KO cells): no ENT1-mediated or ENT2-mediated uptake; Vmax of ENT1-mediated uptake (ENT1 [3]; ENT2KO cells): 4.8 ± 0.6 pmol/μL per second; Vmax of ENT1-mediated uptake (ENT1 [3]; HEK293 cells): 3.2 ± 0.3 pmol/μL per second; ENT2-mediated uptake (ENT2 [4]; E1E2KO cells): no ENT1-mediated or ENT2-mediated uptake; ENT2-mediated uptake (ENT2 [4]; ENT2KO cells): no detectable ENT2-mediated uptake |
